Measurements reported in ChEMBL document CHEMBL3525966, “Compartmental and enzyme kinetic modeling to elucidate the biotransformation pathway of a centrally acting antitrypanosomal prodrug” (Drug Metab Dispos, 2013).

Columns and labels:
[1] = Drug metabolism in sandwich-cultured human hepatocytes assessed as (Z)-6-(5-(5-carbamimidoylpyridin-2-yl)furan-2-yl)-N' methoxynicotinimidamide at 10 uM after 4 hrs of incubation by HPLC-MS/MS analysis; type: ADME, cell-based, Hepatocyte
Procedure, shortened: (§1)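 Sandwich-cultured hepatocytes were used on day 5 (human) or day 4 (rat) and rinsed with warm phenol-red-free DMEM. They were then exposed to 10 µM DB868 (0.1–0.2% DMSO) at 37°C. Medium and methanol/water cell lysates were collected at 0.5, 2, 4 and 24 h. Analytes were quantified by HPLC/MS/MS with deuterated internal standards; protein by Bradford. Replicates: 6 (human) or 4 (rat).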

[2] = target: T1, Cytochrome P450 4F2 (Homo sapiens, UniProt P78329); assay: Prodrug conversion assessed as human recombinant CYP4F2-mediated (Z)-N'-hydroxy-6-(5-(5-((Z)-N'-methoxycarbamimidoyl)pyridin-2-yl)furan-2-yl) nicotinimidamide formation at 5 uM after 180 mins incubation by HPLC-UV chromatogram; type: ADME; conditions: recombinant enzyme, 15 min, in the assay text read “15 mins” for “180 mins”
T1 sequence (P78329 whole entry): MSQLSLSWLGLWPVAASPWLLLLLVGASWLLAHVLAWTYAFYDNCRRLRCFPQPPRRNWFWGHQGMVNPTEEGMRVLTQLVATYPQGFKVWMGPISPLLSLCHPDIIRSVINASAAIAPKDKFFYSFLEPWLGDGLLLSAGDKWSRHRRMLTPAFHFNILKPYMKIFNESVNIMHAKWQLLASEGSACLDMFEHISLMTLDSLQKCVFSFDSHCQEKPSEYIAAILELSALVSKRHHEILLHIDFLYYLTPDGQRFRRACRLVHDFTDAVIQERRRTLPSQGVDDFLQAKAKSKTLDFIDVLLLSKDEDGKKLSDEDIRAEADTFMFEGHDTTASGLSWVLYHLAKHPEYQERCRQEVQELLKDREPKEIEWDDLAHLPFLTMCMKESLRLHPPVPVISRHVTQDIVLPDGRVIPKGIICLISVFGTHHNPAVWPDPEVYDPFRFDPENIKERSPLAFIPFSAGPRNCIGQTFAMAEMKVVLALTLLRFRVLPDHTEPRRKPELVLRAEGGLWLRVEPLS
Procedure, shortened: (§2)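 Insect-cell-expressed human or rat P450 (with NADPH-P450 reductase, some also with cytochrome b5) at 0.1 pmol/µL in 100 mM potassium phosphate pH 7.4 with 10 mM MgCl2. DB868 (for M1) or M1 (for M2) was added at 5 µM (0.5% DMSO) and started with 2 mM NADPH. Stopped after 15 min with ice-cold acetonitrile, then HPLC-UV. Duplicate incubations.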

[3] = Drug metabolism in sandwich-cultured rat hepatocytes assessed as (Z)-N'-hydroxy-6-(5-(5-((Z)-N'-methoxycarbamimidoyl)pyridin-2-yl)furan-2-yl)nicotinimidamide at 10 uM after 4 hrs of incubation by HPLC-MS/MS analysis; type: ADME, cell-based, Hepatocyte; procedure, shortened: as §1
[4] = Drug metabolism in sandwich-cultured human hepatocytes assessed as (3Z,3'Z)-6,6'-(furan-2,5-diyl)bis(N'-hydroxynicotinimidamide) at 10 uM after 4 hrs of incubation by HPLC-MS/MS analysis; type: ADME, cell-based, Hepatocyte; procedure, shortened: as §1
[5] = Biotransformation in sandwich-cultured rat hepatocytes assessed as depletion of compound at 10 uM after 4 hrs of incubation by HPLC-MS/MS analysis; type: ADME, cell-based, Hepatocyte; conditions: read-out: Drug metabolism; procedure, shortened: as §1
[6] = target: T2, Cytochrome P450 4F1 (Rattus norvegicus, UniProt P33274); assay: Prodrug conversion assessed as rat purified CYP4F1-mediated (Z)-N'-hydroxy-6-(5-(5-((Z)-N'-methoxycarbamimidoyl)pyridin-2-yl)furan-2-yl) nicotinimidamide formation at 5 uM after 30 mins incubation by HPLC-UV chromatogram; conditions: purified enzyme
T2 sequence (P33274 whole entry): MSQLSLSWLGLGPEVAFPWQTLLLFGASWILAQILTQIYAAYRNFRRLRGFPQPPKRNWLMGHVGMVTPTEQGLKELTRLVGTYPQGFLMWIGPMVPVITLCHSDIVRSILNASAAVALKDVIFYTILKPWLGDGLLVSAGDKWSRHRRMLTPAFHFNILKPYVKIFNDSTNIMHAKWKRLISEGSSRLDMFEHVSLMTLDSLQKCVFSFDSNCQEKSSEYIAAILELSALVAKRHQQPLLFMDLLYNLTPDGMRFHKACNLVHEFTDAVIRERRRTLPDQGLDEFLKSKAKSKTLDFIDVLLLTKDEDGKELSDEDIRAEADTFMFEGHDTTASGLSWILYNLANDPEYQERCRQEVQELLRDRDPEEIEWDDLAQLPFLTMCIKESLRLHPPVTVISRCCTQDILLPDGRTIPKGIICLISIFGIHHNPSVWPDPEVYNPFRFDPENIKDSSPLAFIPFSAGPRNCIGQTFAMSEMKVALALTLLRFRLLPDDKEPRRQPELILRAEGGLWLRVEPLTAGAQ

[7] = tested on: Hepatocyte; assay: Biotransformation in sandwich-cultured human hepatocytes assessed as depletion of compound at 10 uM after 4 hrs of incubation by HPLC-MS/MS analysis; type: ADME, cell-based; procedure, shortened: as §1
[8] = target: T3, Cytochrome P450 2D26 (Rattus norvegicus, UniProt P10634); assay: Prodrug conversion assessed as rat recombinant CYP2D2-mediated (Z)-N'-hydroxy-6-(5-(5-((Z)-N'-methoxycarbamimidoyl)pyridin-2-yl)furan-2-yl) nicotinimidamide formation at 5 uM after 180 mins incubation by HPLC-UV chromatogram; type: ADME; conditions: recombinant enzyme, 15 min, in the assay text read “15 mins” for “180 mins”; procedure, shortened: as §2
T3 sequence (P10634 whole entry): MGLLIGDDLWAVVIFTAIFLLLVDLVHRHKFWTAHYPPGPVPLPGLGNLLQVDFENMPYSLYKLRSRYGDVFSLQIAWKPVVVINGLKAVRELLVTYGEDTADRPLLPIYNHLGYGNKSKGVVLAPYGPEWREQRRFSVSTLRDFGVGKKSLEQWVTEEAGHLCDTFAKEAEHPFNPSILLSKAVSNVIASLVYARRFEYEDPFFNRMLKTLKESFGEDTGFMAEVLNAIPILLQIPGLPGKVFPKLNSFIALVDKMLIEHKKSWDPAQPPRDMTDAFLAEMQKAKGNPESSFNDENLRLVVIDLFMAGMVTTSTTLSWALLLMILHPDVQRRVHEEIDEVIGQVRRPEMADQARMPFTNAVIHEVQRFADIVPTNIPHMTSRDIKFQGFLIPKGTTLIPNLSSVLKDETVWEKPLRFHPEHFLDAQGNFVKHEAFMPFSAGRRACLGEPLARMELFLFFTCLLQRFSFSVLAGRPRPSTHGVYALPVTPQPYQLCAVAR

[9] = Drug metabolism in sandwich-cultured rat hepatocytes assessed as DB829 at 10 uM after 24 hrs of incubation by HPLC-MS/MS analysis; type: ADME, cell-based, Hepatocyte; procedure, shortened: as §1
[10] = tested on: Liver microsome; assay: Ratio of drug metabolism in […] to drug metabolism in rat hepatocytes at 10 uM after 4 hrs of incubation by HPLC-MS/MS analysis; type: ADME, cell-based, Hepatocyte

Structure (SMILES): CO/N=C(\N)c1ccc(-c2ccc(-c3ccc(/C(N)=N/OC)cn3)o2)nc1.Cl
- Drug metabolism [1]: metabolite_detected
- Drug metabolism [2]: metabolite_detected
- Drug metabolism [3]: metabolite_detected
- Drug metabolism [4]: metabolite_detected
- metabolised at 4 h, 10 µM [5]: 50%
- Drug metabolism [6]: metabolite_detected
- Drug metabolism [7]: metabolite_detected
- Drug metabolism [8]: metabolite_detected
- Drug metabolism [9]: metabolite_detected
- Ratio [10]: 25
